Results as given in paper PMC6349029 (Bioorganic & medicinal chemistry letters, 2018).

Legend:
[1] = tested on: kidney filter; conditions: in vivo animal model; cited from earlier work
[2] = target: T1, TRPC5 channel (Homo sapiens, UniProt Q9UL62); assay: TRPC5 % inhibition at single concentration, Syncropatch; format: cell-based; conditions: read-out: % inhibition at 3 μM, Table 3
T1 sequence (Q9UL62 1-973): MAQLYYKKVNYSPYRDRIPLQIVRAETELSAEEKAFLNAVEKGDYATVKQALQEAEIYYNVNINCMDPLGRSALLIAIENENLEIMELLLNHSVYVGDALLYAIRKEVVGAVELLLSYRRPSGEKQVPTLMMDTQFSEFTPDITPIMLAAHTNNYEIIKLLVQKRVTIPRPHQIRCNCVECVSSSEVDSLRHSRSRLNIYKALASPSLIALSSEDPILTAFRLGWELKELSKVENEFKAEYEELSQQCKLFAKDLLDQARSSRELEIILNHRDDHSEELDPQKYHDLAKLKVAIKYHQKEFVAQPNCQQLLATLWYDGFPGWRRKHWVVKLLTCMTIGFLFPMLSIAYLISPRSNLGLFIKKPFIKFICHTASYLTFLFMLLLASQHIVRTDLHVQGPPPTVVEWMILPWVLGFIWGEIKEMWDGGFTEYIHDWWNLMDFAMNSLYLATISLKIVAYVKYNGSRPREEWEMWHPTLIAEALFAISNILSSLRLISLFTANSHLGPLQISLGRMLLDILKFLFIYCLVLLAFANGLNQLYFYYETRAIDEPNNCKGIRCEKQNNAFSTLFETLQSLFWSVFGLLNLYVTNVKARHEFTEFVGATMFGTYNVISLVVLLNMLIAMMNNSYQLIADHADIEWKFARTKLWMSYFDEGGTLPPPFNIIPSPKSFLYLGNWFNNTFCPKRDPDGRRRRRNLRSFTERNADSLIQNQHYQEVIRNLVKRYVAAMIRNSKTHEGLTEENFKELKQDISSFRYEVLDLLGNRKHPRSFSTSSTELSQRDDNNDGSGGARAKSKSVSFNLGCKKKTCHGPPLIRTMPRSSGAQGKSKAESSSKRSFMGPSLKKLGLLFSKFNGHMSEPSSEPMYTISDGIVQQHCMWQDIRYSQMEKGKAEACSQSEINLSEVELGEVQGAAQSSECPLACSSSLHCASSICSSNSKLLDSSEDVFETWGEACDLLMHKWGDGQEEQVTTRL
Summary of the method: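 Automated patch-clamp (Syncropatch) first-pass screen of TRPC5 channel block. Each test compound was run at one concentration (3 μM) in a single well. Values were normalised so that the furfuryl-amine reference analogue's inhibition at 3 μM equals 100%. A reference inhibitor and DMSO served as controls on every plate. Recordings came from at least one session over two assay plates.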

[3] = tested on: animal models of kidney disease; conditions: previously shown; cited from earlier work
[4] = tested on: TRPC6; conditions: cited from earlier work
[5] = tested on: TRPC4; conditions: cited from earlier work

Compound | protection of the kidney filter [1] | inhibition at 3 µM [2] | activity in animal models of kidney disease [3] | selectivity for TRPC5 over TRPC6 [4] | selectivity for TRPC5 over TRPC4 [5]
Cc1cc(N2CCCCC2)nc2ccccc12 [ML204] | protect the kidney filter | – | – | – | –
Fc1ccc(Cn2c(NCc3ccco3)nc3ccccc32)cc1 [Compound 6o] | – | 167% | – | – | –
c1ccc(Cn2c(NCc3ccco3)nc3ccccc32)cc1 [Compound 2] | – | 100% | active | selective | selective
